Experimental data reported in ChEMBL document CHEMBL1649231, “In vitro activities of panduratin A against clinical Staphylococcus strains” (2009).
In brackets after ≈: the same amount, converted by molar mass.

What was measured:
Type in all cases: functional
Staphylococcus hominis [1] = experiment: Bactericidal activity against methicillin-susceptible coagulase-negative Staphylococcus hominis after 24 hrs by plate counting method
In short: (§1)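 Clinical staphylococcal isolates from patient body fluids, blood, genital secretions, pus or sputum; species by conventional methods or Vitek. Twofold dilutions in Mueller-Hinton broth, inoculum 5 × 10^5 CFU/ml, 37°C aerobic 24 h (CLSI M7-A6 microdilution). About 100 μl from each well without visible growth spread on MHA; 37°C 24 h. MBC = lowest concentration giving no growth on agar.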

Staphylococcus simulans [2] = experiment: Antimicrobial activity against methicillin-resistant coagulase-negative Staphylococcus simulans after 24 hrs by broth microdilution method
In short: (§2)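 Clinical isolates came from blood, body fluids, genital secretions, pus or sputum, identified conventionally or by Vitek. MICs were run by CLSI M7-A6 broth microdilution in Mueller-Hinton broth with 5 × 10^5 CFU/ml inoculum. Agents were twofold serially diluted, starting from 10% DMSO. Drug-free and uninoculated controls were included. Plates were incubated aerobically at 37°C for 24 h; MIC is the lowest concentration giving no visible growth.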

[3] = system: Staphylococcus haemolyticus; experiment: Antimicrobial activity against methicillin-susceptible coagulase-negative Staphylococcus haemolyticus after 24 hrs by broth microdilution method; in short: as §2
Staphylococcus hominis [4] = experiment: Antimicrobial activity against methicillin-susceptible coagulase-negative Staphylococcus hominis after 24 hrs by broth microdilution method; in short: as §2
Porphyromonas gingivalis [5] = experiment: Bactericidal activity against Porphyromonas gingivalis
[6] = system: Staphylococcus epidermidis; experiment: Bactericidal activity against methicillin-resistant coagulase-negative Staphylococcus epidermidis after 24 hrs by plate counting method
Staphylococcus simulans [7] = experiment: Antimicrobial activity against methicillin-susceptible coagulase-negative Staphylococcus simulans after 24 hrs by broth microdilution method; in short: as §2
Hoylesella loescheii [8] = experiment: Bactericidal activity against Prevotella loescheii
Mammaliicoccus sciuri [9] = experiment: Antimicrobial activity against methicillin-resistant coagulase-negative Staphylococcus sciuri after 24 hrs by broth microdilution method; in short: as §2
Staphylococcus hominis [10] = experiment: Bactericidal activity against methicillin-resistant coagulase-negative Staphylococcus hominis after 24 hrs by plate counting method
Staphylococcus aureus [11] = experiment: Bactericidal activity against methicillin-susceptible Staphylococcus aureus after 24 hrs by plate counting method; in short: as §1
Streptococcus mutans [12] = experiment: Antimicrobial activity against Streptococcus mutans
Streptococcus mutans [13] = experiment: Bactericidal activity against Streptococcus mutans
Prevotella intermedia [14] = experiment: Bactericidal activity against Prevotella intermedia
[15] = system: Staphylococcus epidermidis; experiment: Bactericidal activity against methicillin-susceptible coagulase-negative Staphylococcus epidermidis after 24 hrs by plate counting method; in short: as §1
Staphylococcus aureus [16] = experiment: Antimicrobial activity against methicillin-susceptible Staphylococcus aureus after 24 hrs by broth microdilution method; in short: as §2
Hoylesella loescheii [17] = experiment: Antimicrobial activity against Prevotella loescheii
Staphylococcus aureus [18] = experiment: Bactericidal activity against methicillin-resistant Staphylococcus aureus after 24 hrs by plate counting method; conditions: Staphylococcus aureus, 24 h
Porphyromonas gingivalis [19] = experiment: Antimicrobial activity against Porphyromonas gingivalis
[20] = system: Staphylococcus epidermidis; experiment: Antimicrobial activity against methicillin-susceptible coagulase-negative Staphylococcus epidermidis after 24 hrs by broth microdilution method; in short: as §2
Staphylococcus simulans [21] = experiment: Bactericidal activity against methicillin-resistant coagulase-negative Staphylococcus simulans after 24 hrs by plate counting method; in short: as §1
Staphylococcus aureus [22] = experiment: Antimicrobial activity against methicillin-resistant Staphylococcus aureus after 24 hrs by broth microdilution method; in short: as §2
[23] = system: Staphylococcus haemolyticus; experiment: Bactericidal activity against methicillin-susceptible coagulase-negative Staphylococcus haemolyticus after 24 hrs by plate counting method; in short: as §1
[24] = system: Staphylococcus epidermidis; experiment: Antimicrobial activity against methicillin-resistant coagulase-negative Staphylococcus epidermidis after 24 hrs by broth microdilution method; in short: as §2
Mammaliicoccus sciuri [25] = experiment: Bactericidal activity against methicillin-susceptible coagulase-negative Staphylococcus sciuri after 24 hrs by plate counting method; in short: as §1
Cutibacterium acnes [26] = experiment: Bactericidal activity against Propionibacterium acnes
Mammaliicoccus sciuri [27] = experiment: Bactericidal activity against methicillin-resistant coagulase-negative Staphylococcus sciuri after 24 hrs by plate counting method; in short: as §1
[28] = system: Staphylococcus haemolyticus; experiment: Antimicrobial activity against methicillin-resistant coagulase-negative Staphylococcus haemolyticus after 24 hrs by broth microdilution method; in short: as §2
[29] = system: Staphylococcus haemolyticus; experiment: Bactericidal activity against methicillin-resistant coagulase-negative Staphylococcus haemolyticus after 24 hrs by plate counting method
Mammaliicoccus sciuri [30] = experiment: Antimicrobial activity against methicillin-susceptible coagulase-negative Staphylococcus sciuri after 24 hrs by broth microdilution method; in short: as §2
Staphylococcus hominis [31] = experiment: Antimicrobial activity against methicillin-resistant coagulase-negative Staphylococcus hominis after 24 hrs by broth microdilution method; in short: as §2
Prevotella intermedia [32] = experiment: Antimicrobial activity against Prevotella intermedia
Cutibacterium acnes [33] = experiment: Antimicrobial activity against Propionibacterium acnes
Staphylococcus simulans [34] = experiment: Bactericidal activity against methicillin-susceptible coagulase-negative Staphylococcus simulans after 24 hrs by plate counting method; in short: as §1
[35] = Staphylococcus epidermidis, 24 h
[36] = Staphylococcus haemolyticus, 24 h

COc1cc(O)c(C(=O)[C@@H]2[C@H](CC=C(C)C)C(C)=CC[C@H]2c2ccccc2)c(O)c1 [PANDURATIN A]
MBC50 (Staphylococcus hominis [1]): 1 µg/mL (≈ 2.46 µM) | MBC90 (Staphylococcus hominis [1]): 4 µg/mL (≈ 9.84 µM) | MBC (Staphylococcus hominis [1]; Staphylococcus hominis, 24 h): 0.125 µg/mL (≈ 0.307 µM) | MIC50 (Staphylococcus simulans [2]): 0.25 µg/mL (≈ 0.615 µM) | MIC90 (Staphylococcus simulans [2]): 1 µg/mL (≈ 2.46 µM) | MIC50 [3]: 0.5 µg/mL (≈ 1.23 µM) | MIC90 [3]: 1 µg/mL (≈ 2.46 µM) | MIC50 (Staphylococcus hominis [4]): 0.5 µg/mL (≈ 1.23 µM) | MIC90 (Staphylococcus hominis [4]): 1 µg/mL (≈ 2.46 µM) | MBC (Porphyromonas gingivalis [5]): 8 µg/mL (≈ 19.7 µM) | MBC50 [6]: 2 µg/mL (≈ 4.92 µM) | MBC [6, 35]: 1 µg/mL (≈ 2.46 µM) | MIC50 (Staphylococcus simulans [7]): 0.5 µg/mL (≈ 1.23 µM) | MIC90 (Staphylococcus simulans [7]): 1 µg/mL (≈ 2.46 µM) | MBC (Hoylesella loescheii [8]): 8 µg/mL (≈ 19.7 µM) | MIC50 (Mammaliicoccus sciuri [9]): 0.25 µg/mL (≈ 0.615 µM) | MIC90 (Mammaliicoccus sciuri [9]): 1 µg/mL (≈ 2.46 µM) | MBC50 (Staphylococcus hominis [10]): 2 µg/mL (≈ 4.92 µM) | MBC (Staphylococcus hominis [10]; Staphylococcus hominis, 24 h): 1 µg/mL (≈ 2.46 µM) | MBC50 (Staphylococcus aureus [11]): 2 µg/mL (≈ 4.92 µM) | MBC90 (Staphylococcus aureus [11]): 4 µg/mL (≈ 9.84 µM) | MBC (Staphylococcus aureus [11]; Staphylococcus aureus, 24 h): 1 µg/mL (≈ 2.46 µM) | MIC (Streptococcus mutans [12]): 4 µg/mL (≈ 9.84 µM) | MBC (Streptococcus mutans [13]): 8 µg/mL (≈ 19.7 µM) | MBC (Prevotella intermedia [14]): 4 µg/mL (≈ 9.84 µM) | MBC50 [15]: 1 µg/mL (≈ 2.46 µM) | MBC90 [15]: 4 µg/mL (≈ 9.84 µM) | MBC [15, 35]: 0.125 µg/mL (≈ 0.307 µM) | MIC (Staphylococcus aureus [16]): 0.5 µg/mL (≈ 1.23 µM) | MIC50 (Staphylococcus aureus [16]): 0.5 µg/mL (≈ 1.23 µM) | MIC90 (Staphylococcus aureus [16]): 1 µg/mL (≈ 2.46 µM) | MIC (Hoylesella loescheii [17]): 4 µg/mL (≈ 9.84 µM) | MBC (Staphylococcus aureus [18]): 2 µg/mL (≈ 4.92 µM) | MIC (Porphyromonas gingivalis [19]): 4 µg/mL (≈ 9.84 µM) | MIC50 [20]: 0.5 µg/mL (≈ 1.23 µM) | MIC90 [20]: 1 µg/mL (≈ 2.46 µM) | MBC50 (Staphylococcus simulans [21]): 2 µg/mL (≈ 4.92 µM) | MBC (Staphylococcus simulans [21]; Staphylococcus simulans, 24 h): 1 µg/mL (≈ 2.46 µM) | MIC (Staphylococcus aureus [22]): 0.5 µg/mL (≈ 1.23 µM) | MIC50 (Staphylococcus aureus [22]): 0.5 µg/mL (≈ 1.23 µM) | MIC90 (Staphylococcus aureus [22]): 1 µg/mL (≈ 2.46 µM) | MBC50 [23]: 1 µg/mL (≈ 2.46 µM) | MBC90 [23]: 4 µg/mL (≈ 9.84 µM) | MBC [23, 36]: 0.125 µg/mL (≈ 0.307 µM) | MIC50 [24]: 0.25 µg/mL (≈ 0.615 µM) | MIC90 [24]: 1 µg/mL (≈ 2.46 µM) | MBC50 (Mammaliicoccus sciuri [25]): 1 µg/mL (≈ 2.46 µM) | MBC90 (Mammaliicoccus sciuri [25]): 4 µg/mL (≈ 9.84 µM) | MBC (Mammaliicoccus sciuri [25]; Mammaliicoccus sciuri, 24 h): 0.125 µg/mL (≈ 0.307 µM) | MBC (Cutibacterium acnes [26]): 4 µg/mL (≈ 9.84 µM) | MBC50 (Mammaliicoccus sciuri [27]): 2 µg/mL (≈ 4.92 µM) | MBC (Mammaliicoccus sciuri [27]; Mammaliicoccus sciuri, 24 h): 1 µg/mL (≈ 2.46 µM) | MIC50 [28]: 0.25 µg/mL (≈ 0.615 µM) | MIC90 [28]: 1 µg/mL (≈ 2.46 µM) | MBC50 [29]: 2 µg/mL (≈ 4.92 µM) | MBC [29, 36]: 1 µg/mL (≈ 2.46 µM) | MIC50 (Mammaliicoccus sciuri [30]): 0.5 µg/mL (≈ 1.23 µM) | MIC90 (Mammaliicoccus sciuri [30]): 1 µg/mL (≈ 2.46 µM) | MIC50 (Staphylococcus hominis [31]): 0.25 µg/mL (≈ 0.615 µM) | MIC90 (Staphylococcus hominis [31]): 1 µg/mL (≈ 2.46 µM) | MIC (Prevotella intermedia [32]): 2 µg/mL (≈ 4.92 µM) | MIC (Cutibacterium acnes [33]): 2 µg/mL (≈ 4.92 µM) | MBC50 (Staphylococcus simulans [34]): 1 µg/mL (≈ 2.46 µM) | MBC90 (Staphylococcus simulans [34]): 4 µg/mL (≈ 9.84 µM) | MBC (Staphylococcus simulans [34]; Staphylococcus simulans, 24 h): 0.125 µg/mL (≈ 0.307 µM)
